The list is not random: actives were taken first. Their share in the collection is about 1.8%.
NR2E3 ag-1: agonists of human NR2E3 nuclear receptor; Q9Y5X4; CHO-S Gal4-NCOR/VP16-NR2E3 two-hybrid, luciferase; inhibition of corepressor binding, % at 3.98 µM; actives 0.35% (n = 360,000);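 active means inhibition above the mean of all tested compounds plus 3 SD, cut at about 70% in these data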;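 further: higher means lower luciferase signal from less NR2E3 corepressor binding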
697 NFkB inh: lowers PMA/ionomycin-induced NF-kB signal in 697 B cells. 697 B-cell NF-kB luciferase reporter, 16 h. inhibition, % at 4 µM. actives 0.33% (n = 330,000). AID 435022; in the data active means inhibition above about 35%
GalR3 antagonist: antagonists of human GalR3. AID 651719. inhibition, % at 3 µM. HEK293 GalR3-CNG cAMP membrane potential fluorescence; galR3 body fused to GalR1 C-terminus. O60755. actives 0.44% (n = 360,000);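 active means inhibition above the screen-wide average plus 3 SD, cut at about 13% in these data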;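 further: forskolin and galanin both at EC90 stimulate the cells; cAMP rise reported by CNG channel membrane potential dye signal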
Target sequence (O60755 1-299 limits assumed): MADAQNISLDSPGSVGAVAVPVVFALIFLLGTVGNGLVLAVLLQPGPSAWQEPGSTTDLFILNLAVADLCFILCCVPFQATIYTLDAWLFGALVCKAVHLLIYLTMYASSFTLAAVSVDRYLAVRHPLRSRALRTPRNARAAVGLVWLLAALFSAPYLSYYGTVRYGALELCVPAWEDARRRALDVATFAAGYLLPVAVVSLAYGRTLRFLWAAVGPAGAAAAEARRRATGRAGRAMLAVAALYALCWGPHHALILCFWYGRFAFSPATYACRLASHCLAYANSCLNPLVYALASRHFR
NR2E3 ag-2: NR2E3 (human) agonism; Q9Y5X4; GST-NR2E3/biotin-RetCOR TR-FRET, 1536-well; inhibition of corepressor binding, % at 4.78 µM; actives 0.12% (n = 320,000);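 active means percent inhibition above the cutoff of mean plus 3 SD of all tested compounds, set per screening campaign, cut at about 20% in these data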
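Test system – NR2E3–RetCOR corepressor complex · Quantity – NR2E3 fusion 1.35 nM · Buffer or medium – Tris pH 7.5 · Incubation – Compound–protein incubation for 5 h at 4 °C · Technique – TR-FRET, Eu(K)-anti-GST donor, streptavidin-D2 acceptor, ex 340, em 617/671 nm · Evaluation – percent inhibition of 671/617 nm emission ratio versus biotin and DMSO controls · Plate – 1536-well format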
Gli-Sufu block: blocks Gli-Sufu signaling in a luciferase reporter. inhibition, % at 5 µM. AID 588413. Sufu-KO-LIGHT fibroblasts, Gli luciferase reporter luminescence. actives 0.74% (n = 340,000);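 active means inhibition above about 55%, limit read from the data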
Jurkat NFkB inh: lowers PMA/ionomycin-induced NF-kB signal in Jurkat cells; PMA/ionomycin-induced NF-kB luciferase reporter, luminescence; inhibition, % at 4 µM; actives 0.53% (n = 330,000); AID 435003; in the data active means inhibition above about 50%
Gli antag conf: confirmation of Gli-SUFU pathway antagonists; shares compounds with Gli-Sufu block; Sufu-KO-LIGHT cells, Gli luciferase reporter, luminescence; inhibition, % at 5 µM; actives 40% (n = 2,500); AID 602428;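 active means mean inhibition at 5 µM reaching about 45%, limit read from the data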
SufuKO cytotox: cytotoxic in Gli-SUFU antagonist counter-screen | shares compounds with Gli-Sufu block | Sufu-KO-LIGHT cells cytotoxicity, ATP luminescence | cytotoxicity, % at 5 µM | actives 32% (n = 2,500);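 active means mean cytotoxicity at 5 µM above about 25%, limit read from the data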;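 further: cells exposed to compound overnight for roughly 16 to 18 hours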
Wnt3a cs: inhibits Wnt3a reporter, counter-screen for Gli-SUFU antagonists; shares compounds with Gli-Sufu block; Wnt-LIGHT cells, Wnt3a-driven luciferase reporter, luminescence; inhibition, % at 6.25 µM; actives 20% (n = 2,500); AID 651995;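 active means mean inhibition above about 25%, limit read from the data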
Hits are given with their value; n = inactive; x = no result given.

SMILES	NR2E3 ag-1	697 NFkB inh	GalR3 antagonist	NR2E3 ag-2	Gli-Sufu block	Jurkat NFkB inh	Gli antag conf	SufuKO cytotox	Wnt3a cs
CC1CCCC(C2(O)C(=O)Nc3ccccc32)C1=O (configuration not stated)	n	n	n	n	96	n	n	n	n
CCN(CC)C(=O)c1ccc(NC(=O)CSc2nnnn2-c2cc(OC)ccc2OC)cc1	n	n	n	n	70	n	n	n	n
O=C(O)c1cc(S(=O)(=O)N2CC3CC(C2)c2cccc(=O)n2C3)ccc1F (configuration not stated)	x	x	n	x	x	x	x	x	x
CCOc1cccc(=NC2CCCCC2)c2c(C)n(C)c(C)c12	n	n	n	n	86	n	89	44	n
Cc1c(Br)c(=O)oc2cc(OCC(=O)N3C[C@H]4C[C@@H](C3)c3cccc(=O)n3C4)ccc12	n	n	n	n	n	n	x	x	x
CCOP(=O)(Cc1cc(C(C)=O)c(C)o1)OCC	n	n	n	n	68	n	n	n	n
Cc1cccc(-n2c(/C=C/c3ccc([N+](=O)[O-])o3)nc3ccccc3c2=O)c1	n	n	n	n	72	n	63	31	n
COC(=O)C1=C(c2ccc(F)cc2OCc2ccccc2)C[C@@H]2CC[C@H]1N2C(=O)NCc1cc(C)oc1C(F)(F)F	n	n	x	x	n	n	x	x	x
Cc1cccc(N2C(=O)NC(=O)/C(=C\c3cc(C)n(-c4sc5c(c4C#N)CCCC5)c3C)C2=O)c1C	n	n	n	n	58	n	50	34	n
CC(NCc1ccc(Cl)cc1Cl)C(O)c1ccccc1 (configuration not stated)	n	n	n	n	n	n	x	x	x
COC(=O)C1C(c2ccccc2)CC2CCC1N2C (configuration not stated)	x	x	n	x	x	x	x	x	x
COc1ccc(CNCCc2ccc(Cl)cc2)c(OC)c1OC	n	n	n	n	n	n	x	x	x
N#Cc1ccc2nc(-c3ccc(CN4CCC(n5nnc6ccccc65)CC4)cc3)c(-c3ccccc3)nc2c1	x	x	n	x	x	x	x	x	x
NN=C1C(Cl)=C(Cl)C(Cl)=C1Cl	n	x	n	x	x	x	x	x	x
Cc1cc(-c2ccccc2)cc(C)[n+]1Cc1ccccc1	n	n	n	n	79	n	84	n	32
C=CCn1c(O)c(/C=N/N2CCCCC2)c(=O)[nH]c1=O	n	n	n	n	n	n	x	x	x
CC(=O)O[C@@]12CO[C@@H]1C[C@H](OC1OCC(O)C(O)C1O)[C@@]1(C)C(=O)[C@H](O)C3=C(C)[C@@H](OC(=O)[C@H](O)[C@@H](NC(=O)c4ccccc4)c4ccccc4)C[C@@](O)([C@@H](OC(=O)c4ccccc4)C12)C3(C)C (some centres not stated)	n	n	n	n	n	n	x	x	x
CC1OC(OC2C(O)CC(OC3C(O)CC(OC4CCC5(C)C(CCC6C5CCC5(C)C(C7=CC(=O)OC7)C(O)CC65O)C4)OC3C)OC2C)CC(O)C1O (configuration not stated)	n	x	n	x	n	x	x	x	x
O=c1[nH]c(=S)[nH]c(O)c1N=Nc1ccc2c(c1)OCCO2	n	n	n	n	n	n	x	x	x
CCN1CCN(C(c2cccs2)C(C)NC(=O)Oc2ccccc2)CC1 (configuration not stated)	n	n	x	n	n	n	x	x	x
COc1ccccc1CN1CCN(C(=O)COc2cccc(C)c2)CC1	n	n	n	n	94	n	n	27	n
COC(=O)C1=C(c2ccc(OC(F)(F)F)cc2)C[C@@H]2CC[C@H]1N2C(=O)N1CCc2cc(OC)c(OC)cc2C1	x	x	n	x	x	x	x	x	x
CN1C2CCC1CC(OC(=O)c1ccc(Cl)cc1)(C(=O)O)C2 (configuration not stated)	n	n	n	n	n	n	x	x	x
CC(C)C(NC(=O)C(C(C)C)N(C)C)C(=O)N(C)C(C(=O)N1CCCC1C(=O)N1CCCC1C(=O)NCc1ccccc1)C(C)C (configuration not stated)	n	x	n	x	n	x	57	52	n
CCN(CC)C1=NC(=[N+](CC)CC)c2ccccc21	n	n	n	n	79	n	80	27	39
CC(NCc1cccc(Cl)c1Cl)C(O)c1ccccc1 (configuration not stated)	n	n	n	n	97	n	n	n	n

High-throughput results: PubChem BioAssay, several laboratories
